This is a sample that favours compounds with a hit; in the whole collection about 1.7% have one here.
CSN deneddyl inh – CSN deneddylation inhibition; Purified CSN, SCF-Nedd8-OG deneddylation, fluorescence polarization; inhibition, % at 12.5 µM; hit rate 0.38% among 360,000; AID 651999;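 active = pattern-corrected inhibition above about 35%, with an unprinted fluorescence ratio check between 0.5 and 1.5, limit read from the data, passing the limit was not always enough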;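 note: 0% = enzyme with substrate and 100% = substrate without enzyme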
Target sequence (Q92905 whole entry, looked up, one chain of several): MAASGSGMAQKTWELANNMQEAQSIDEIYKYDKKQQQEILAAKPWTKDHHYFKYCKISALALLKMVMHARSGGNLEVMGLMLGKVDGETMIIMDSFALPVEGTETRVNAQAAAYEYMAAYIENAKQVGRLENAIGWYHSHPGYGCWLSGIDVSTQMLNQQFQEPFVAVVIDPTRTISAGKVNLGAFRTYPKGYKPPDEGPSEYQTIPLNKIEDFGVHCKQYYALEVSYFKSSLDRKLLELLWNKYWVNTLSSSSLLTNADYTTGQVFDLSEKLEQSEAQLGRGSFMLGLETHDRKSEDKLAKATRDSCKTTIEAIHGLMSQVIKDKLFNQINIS
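Test system: Human Csn5 produced in HEK293T cells | Compound: 12.5 µM single point | Times: 90 min, room temperature | Signal: Fluorescence polarization readout | Read-out basis: % inhibition of substrate cleavage by Csn5 | Controls: no-enzyme wells high, enzyme-with-substrate wells low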
HNF4A DNA FP – change in binding of human HNF4 alpha to DNA; hit rate 0.3% among 360,000; HNF4a-FITC DNA binding, fluorescence polarization, 1 h; AID 1224865; activity change, % at 10 µM; P41235; in the data active = activity change above about 30%, passing the limit was not always enough
TPT1 inhibitor – C. albicans TPT1 enzyme inhibition; hit rate 0.81% among 300,000; recombinant caTPT1, FP RNA substrate dephosphorylation; AID 1962; inhibition, % at 5 µM;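 active = inhibition above the mean of all tested compounds plus 3 SD, set per screening campaign, cut at about 24% in these data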;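 note: plate controls were DMSO alone for no effect and ferristatin control at 100 nM for full effect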
IDE act – activators of human insulin-degrading enzyme in cells. P14735. HEK cells, FAbeta-B cleavage, fluorescence polarization; 0% vehicle, 100% cell-free pure enzyme wells. activation, % at 5.96 µM. hit rate 0.073% among 340,000;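 active = activation above the mean of all tested compounds plus 3 SD, set per screening campaign, cut at about 17% in these data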
IDE cell inh – inhibitors of human insulin-degrading enzyme in cells. P14735. HEK cells, FAbetaB cleavage, fluorescence polarization. AID 434962. inhibition, % at 5.59 µM. hit rate 0.41% among 320,000;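 active = percent inhibition above the average of all tested compounds plus 3 SD, set per screening campaign, cut at about 16% in these data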;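 note: IDE supplied by intact live HEK cells; FP after avidin binding of uncleaved biotin substrate so inhibition keeps polarization high; 0% = DMSO wells and 100% = 60 µM reference IDE inhibitor Ii1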
Rpn11 inh – blocks the human proteasome subunit Rpn11 | O00487 | human 26S proteasome, Ub4-pepOG fluorescence polarization; 20S core pre-blocked with epoxomicin | calls only at 20 µM | hit rate 0.59% among 360,000 | AID 588493;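 active = inhibition at 20 µM, scaled to each plate's controls, above about 33%, limit read from the data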
Target sequence (O00487 whole entry, looked up): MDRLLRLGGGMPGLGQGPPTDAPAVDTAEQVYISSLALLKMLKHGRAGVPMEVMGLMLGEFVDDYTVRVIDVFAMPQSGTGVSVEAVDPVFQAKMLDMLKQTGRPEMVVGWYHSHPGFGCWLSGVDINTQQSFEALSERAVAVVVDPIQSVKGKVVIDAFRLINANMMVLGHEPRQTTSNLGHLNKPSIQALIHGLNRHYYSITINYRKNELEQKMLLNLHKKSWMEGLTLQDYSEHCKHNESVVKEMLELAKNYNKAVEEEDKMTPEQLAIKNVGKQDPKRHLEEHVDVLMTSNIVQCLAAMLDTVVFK
Rpn11 confirm – confirmation of human proteasome Rpn11 inhibitors | shares compounds with Rpn11 inh | purified human 26S proteasome, Ub4-pepOG fluorescence polarization; proteasome pretreated with epoxomicin | inhibition, % at 20 µM | hit rate 29% among 1,900 | AID 602318
MMP-2 inh – counter-screen for RPN11 inhibitors: inhibition of human MMP-2 | shares compounds with Rpn11 inh | inhibition, % at 20 µM | recombinant MMP-2, FRET peptide cleavage fluorescence | AID 602330 | hit rate 4% among 1,900;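 note: human MMP-2 activated beforehand with APMA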
Thrombin inh – blocks bovine thrombin, flagging nonselective RPN11 hits. inhibition, % at 20 µM. hit rate 13% among 1,900. shares compounds with Rpn11 inh. bovine thrombin cleavage of Ub4-pepOG, fluorescence polarization. AID 602333;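 active = mean inhibition at least 40% at 20 µM, or signal 3 deviations below plate average, so some actives read negative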;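 note: plate controls were thrombin with DMSO for no effect and buffer wells lacking thrombin for full effect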
An asterisk follows results filed as active; i = inactive; . = not tested or not shown; + = active, no number. Cut-off read from the data, not from the text of the source, unless noted: active = inhibition above about 40%; inactive = the rest.

SMILES	CSN deneddyl inh	HNF4A DNA FP	TPT1 inhibitor	IDE act	IDE cell inh	Rpn11 inh	Rpn11 confirm	MMP-2 inh	Thrombin inh
O=C(NC1CCCC1)C(c1ccccn1)N(Cc1ccccc1F)C(=O)c1csnn1 (configuration not stated)	-5.6	3.6	-0.4	-2.8	0.1	+	-21.9	-21.0	-26.6
COc1ccccc1-c1cc(C(=O)Nc2cc(C)nn2-c2ccccc2)no1	31.2	6.0	-0.3	3.5	4.0	+	64.6*	-20.0	8.8
Cc1cc(C)n(C(=O)CNC(=O)/C=C/c2ccccc2)n1	2.7	10.7	-4.2	8.5	3.3	+	-16.9	-17.6	-20.1
Cn1c2ccc(Cl)cc2c2nc3ccccc3nc21	11.3	-7.3	-1.5	1.4	-3.0	i	.	.	.
Cc1ccc(OCC(=O)N/N=C\c2cccs2)c([N+](=O)[O-])c1	-2.3	0.7	1.1	-3.7	-8.4	i	.	.	.
Cc1cc(N)c(NC2=CC(=O)CC(C)(C)C2)cc1C	-5.5	-27.1	-0.7	-1.1	3.9	+	7.8	-9.3	3.4
COc1ccc(/C=C2/Sc3ccc(C(=O)NCCN4CCCCCC4)cc3NC2=O)cc1	10.4	10.3	-2.3	8.0	2.7	+	7.6	-40.3	-1.8
C=CCn1c(CCC(=O)O)ccc1-c1ccc(OC)cc1	3.0	2.3	7.7	-4.9	-2.9	+	9.2	1.9	-3.1
Cc1ccc2sc(NNC(=O)c3cc(=O)c4ccccc4o3)nc2c1C	9.6	13.3	12.4	-0.8	3.1	+	20.4	11.9	-13.5
O=C(O)c1ccc(/C=C2\CCCc3c2nc2ccccc2c3C(=O)O)cc1	4.7	4.0	-5.4	-2.6	-1.3	i	.	.	.
O=C(CSc1ncn[nH]1)N1N=C2/C(=C/c3ccccc3)CCCC2C1c1ccccc1 (configuration not stated)	1.2	0.3	-2.2	-4.7	3.0	i	.	.	.
COCCCNC(CC(=O)Nc1ccc(OC)cc1OC)C(=O)O (configuration not stated)	0.0	-1.3	-4.0	9.1	-3.0	i	.	.	.
O=C(c1cccc(S(=O)(=O)N2CCc3ccccc32)c1)N1CCN(CCO)CC1	-6.0	0.6	.	-3.7	0.1	i	.	.	.
Cn1c(=O)c(NC2CCCCC2)c2c3c(cccc31)C(=O)c1ccccc1-2	-91.3	-110.4	.	-95.3	.	i	.	.	.
Cc1ccsc1C1C(C(=O)O)c2ccccc2C(=O)N1C (configuration not stated)	-1.5	7.0	-6.1	6.8	0.3	+	-10.0	-43.3	-14.2
COc1ccc(CNC(=O)C(C)OC(=O)c2cccn2C)cc1 (configuration not stated)	5.7	14.1	0.6	7.3	-0.7	+	-3.2	10.6	-12.6
CC(=O)c1cccc(NC(=O)CCc2nc3sc4c(c3c(=O)[nH]2)CCCC4)c1	15.4	14.5	14.8	-1.5	-7.4	+	55.1*	-4.4	41.2*
COc1ccc2nc(C)cc(SCC(=O)N/N=C/c3c(OC)ccc4ccccc34)c2c1	43.5*	17.4	-1.0	6.0	3.3	+	10.3	-42.9	6.3
CN(CC(=O)Nc1ccc(F)c(F)c1F)C(=O)CCc1nc2sc3c(c2c(=O)[nH]1)CCCC3	22.2	5.6	7.6	-0.1	3.3	+	59.5*	-9.1	34.5
COC(=O)CSc1nnc(CCc2nc3ccccc3[nH]2)n1C	0.9	1.4	-2.4	-0.2	3.3	i	.	.	.
Cc1cc(C)c(S(=O)(=O)N2C[C@H]3CON(C)[C@H]3C[C@H]2c2ccc(N3CCCCC3)cc2)c(C)c1	13.7	28.0	.	.	.	+	96.0*	-25.9	86.8*
Cc1ccccc1CC(=O)Nc1ccc(C(=O)N2CCCC2)cc1	0.4	13.3	-5.0	2.2	4.2	+	3.1	-27.8	-11.9
Cc1ccccc1S(=O)(=O)N1C[C@H]2CON(C)[C@H]2C[C@H]1c1cccc(N2CCOCC2)c1	-2.7	-2.6	.	0.8	.	i	.	.	.
COc1ccc(NCC(=O)Nc2ccc(Br)cc2F)c(OC)c1	0.8	-2.8	2.1	2.4	-0.2	+	3.4	-6.6	2.6
CC(C)NC(=O)NC(=O)COC(=O)c1ncc(Cl)c(Cl)c1Cl	4.9	1.7	-0.6	6.3	1.9	i	.	.	.
SMILES	CSN deneddyl inh	HNF4A DNA FP	TPT1 inhibitor	IDE act	IDE cell inh	Rpn11 inh	Rpn11 confirm	MMP-2 inh	Thrombin inh
Cc1csc(NC(=O)CSc2nc3sc(C)c(C)c3c(=O)[nH]2)n1	19.6	21.4	11.8	2.8	-3.0	+	44.3*	-4.5	28.9
Cc1ccc(-c2cc(=O)c3cc(F)ccc3[nH]2)cc1	-4.8	-0.7	-0.7	-2.2	1.0	i	.	.	.
CCC(NC(=O)CCc1c(C)c2cc3c(C)c(C)oc3cc2oc1=O)C(=O)N[C@@H](Cc1ccccc1)C(=O)O (some centres not stated)	1.8	-0.3	-2.2	-1.6	14.6	i	.	.	.
COc1ccc(-c2cc(C(=O)Nc3cc(Br)ccc3O)no2)cc1	6.2	24.8	-4.8	1.4	0.8	+	17.4	-19.4	-1.8
CCOC(=O)C1=C(CSc2nc3c(cc2C#N)CN(C)CC3)OC(N)=C(C#N)C1c1ccccc1 (configuration not stated)	-15.0	-7.3	4.9	-4.1	2.7	i	.	.	.
COc1ccc(Cc2c(-c3ccc(C)cc3)nc3c4ccccc4ccn23)c(C)c1	1.4	12.3	.	.	.	i	.	.	.
Cc1ccc(S(=O)(=O)/N=C2/NC(=O)/C(=C/c3ccc(Br)o3)S2)cc1	34.3	12.1	15.7	-1.7	-2.2	+	27.7	-7.6	18.0
Cc1c(C(=O)OCC(=O)NCc2ccccc2)oc2ccccc12	6.0	-0.6	0.4	2.7	-3.6	i	.	.	.
COc1ccc(-n2cc(CNCc3cccnc3)c(-c3cccc(F)c3)n2)cc1	-2.3	2.9	0.5	0.4	0.7	i	.	.	.
CCC1=C2CC[C@H]3C(=O)N(C)C(=O)[C@H]3[C@H]2[C@@]2(Cc3ccccc3)C(=NCCOC)OC(=O)N2C1=O	4.2	2.8	-4.6	2.1	7.1	i	.	.	.
Cn1c2ccccc2c2cc(C(=O)OCC(=O)N3CC(=O)Nc4ccccc43)sc21	0.6	27.9	12.3	-5.4	0.1	+	121.1*	-20.6	88.2*
CNC(=O)/C(C#N)=C/c1c(N2CCN(c3ccc(OC)cc3)CC2)nc2c(C)cccn2c1=O	3.0	-1.1	-2.9	1.9	1.3	+	-16.7	-57.0	9.4
O=C(Nc1ccccc1Cl)N1CCN(c2ncccn2)CC1	-0.7	-0.7	-4.7	-0.4	-1.7	i	.	.	.
COc1ccc(OC)c(NC(=O)C2CCN(c3cc(-c4ccccc4)nc4ncnn34)CC2)c1	0.1	-1.7	1.1	-6.7	3.1	i	.	.	.
CS(=O)(=O)c1nsc2nc(=O)c(/C=C3\C=Nc4ccccc43)c(N)n12	-1.7	1.8	4.8	2.3	-4.8	i	.	.	.

Assay outcomes: PubChem BioAssay, several laboratories
